From ChEMBL document CHEMBL4261646, “Bisphosphonate Inhibitors of Mammalian Glycolytic Aldolase” (J Med Chem, 2018)
Calls of active or inactive are those of the source. No cut-off for these calls is given here.

What was measured:
[1] = Inhibition of rabbit muscle fructose-bisphosphate aldolase using FBP as substrate and NADH by spectrophotometry based coupled enzyme assay; set-up: species or system Oryctolagus cuniculus
How it was run: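 Recombinant rabbit muscle aldolase was expressed in E. coli. FBP cleavage was coupled to triose-phosphate isomerase/glycerol-3-phosphate dehydrogenase, and NADH oxidation was read at 340 nm at 25 °C. Buffer was 50 mM Tris-acetate pH 7.5 with 1 mM EDTA and 0.3 mM NADH. Reactions were started by adding enzyme. At least three independent assays.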

[2] = (§1) Competitive-inhibition of fructose-bisphosphate aldolase (unknown origin) using FBP as substrate and […] in presence of constant enzyme concentration by UV-Vis spectrophotometry dependent TIM/GDH coupled assay based double-reciprocal plot analysis; set-up: species or system Homo sapiens
How it was run: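 Recombinant rabbit muscle aldolase at 0.01 μg/mL in TIM/GDH-coupled assay (NADH oxidation at 340 nm, 25 °C, Tris-acetate pH 7.5, 0.3 mM NADH).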

[3] = Inhibition of fructose-bisphosphate aldolase (unknown origin); set-up: species or system Homo sapiens
[4] = Slow binding inhibition of fructose-bisphosphate aldolase (unknown origin) assessed as overall inhibition constant using FBP as substrate and NADH by UV-Vis spectrophotometry dependent TIM/GDH coupled assay based Dixon plot analysis; set-up: species or system Homo sapiens
How it was run: (§2)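 Recombinant rabbit muscle aldolase, TIM/GDH-coupled NADH oxidation at 340 nm, 25 °C, in Tris-acetate pH 7.5 buffer with 1 mM EDTA and 0.3 mM NADH. Progress curves were recorded with 20–200 μM FBP and 0.5–75 μM inhibitor. Slow-binding constants came from non-linear regression under the Morrison–Walsh model; at least three independent assays.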

[5] = Slow binding inhibition of fructose-bisphosphate aldolase (unknown origin) assessed as dissociation constant using FBP as substrate and NADH by UV-Vis spectrophotometry dependent TIM/GDH coupled assay based Dixon plot analysis; set-up: species or system Homo sapiens; how it was run: as §2
HeLa [6] = test: Growth inhibition of human HeLa cells assessed as transport efficiency corrected EC50 for after 72 hrs by trypan blue exclusion assay relative to control; format: functional, cell-based
[7] = Inhibition of fructose-bisphosphate aldolase (unknown origin) using FBP as substrate and NADH preincubated for 0 mins followed by substrate addition by UV-Vis spectrophotometry based TIM/GDH coupled assay; set-up: species or system Homo sapiens
How it was run: (§3)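 Recombinant rabbit muscle aldolase was pre-incubated for the listed time with inhibitor at 0.01–20 μM, then assayed with 10 μM FBP. Cleavage was read by TIM/GDH coupling as NADH oxidation at 340 nm, 25 °C, in 50 mM Tris-acetate pH 7.5, 1 mM EDTA, 0.3 mM NADH. IC50 was taken from a 4-parameter fit; at least three independent assays.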

HeLa [8] = test: Growth inhibition of human HeLa cells after 72 hrs by trypan blue exclusion assay relative to control; format: functional, cell-based
How it was run: (§4)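 Cells seeded in DMEM (HeLa 3 x 10^5, HEK293 2 x 10^5 per plate) were kept at 37 °C, 5% CO2 with filter-sterilized compound for 24, 48 or 72 h. Cells were trypsinized and total counts made by Trypan blue exclusion on a hemocytometer. Student's two-tailed t-test; at least three independent experiments.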

[9] = Slow binding inhibition of fructose-bisphosphate aldolase (unknown origin) assessed as dibasic species population adjusted dissociation constant using FBP as substrate and NADH by UV-Vis spectrophotometry dependent TIM/GDH coupled assay based Dixon plot analysis; set-up: species or system Homo sapiens; details: read-out: Ki(app)
HeLa [10] = test: Growth inhibition of human HeLa cells at 10 uM after 72 hrs by trypan blue exclusion assay relative to control; format: functional; details: read-out: GI; how it was run: as §4
HEK293 = test: Growth inhibition of HEK293 cells at 1 to 50 uM after 24 to 72 hrs by trypan blue exclusion assay; format: cell-based; details: human, hek293, 50 µM; how it was run: as §4
[11] = Inhibition of fructose-bisphosphate aldolase (unknown origin) using FBP as substrate and NADH preincubated for 90 mins followed by substrate addition by UV-Vis spectrophotometry based TIM/GDH coupled assay; set-up: species or system Homo sapiens; how it was run: as §3
HeLa [12] = test: Growth inhibition of human HeLa cells at 50 uM after 72 hrs by trypan blue exclusion assay relative to control; format: functional; details: read-out: GI; how it was run: as §4
[13] = Inhibition of fructose-bisphosphate aldolase (unknown origin) using FBP as substrate and NADH preincubated for 180 mins followed by substrate addition by UV-Vis spectrophotometry based TIM/GDH coupled assay; set-up: species or system Homo sapiens; how it was run: as §3
[14] = Inhibition of fructose-bisphosphate aldolase (unknown origin) using FBP as substrate and NADH preincubated for 10 mins followed by substrate addition by UV-Vis spectrophotometry based TIM/GDH coupled assay; set-up: species or system Homo sapiens; how it was run: as §3
[15] = Inhibition of fructose-bisphosphate aldolase (unknown origin) using FBP as substrate and NADH preincubated for 30 mins followed by substrate addition by UV-Vis spectrophotometry based TIM/GDH coupled assay; set-up: species or system Homo sapiens; how it was run: as §3
[16] = Slow binding inhibition of fructose-bisphosphate aldolase (unknown origin) assessed as dibasic species population adjusted overall inhibition constant using FBP as substrate and NADH by UV-Vis spectrophotometry dependent TIM/GDH coupled assay based Dixon plot analysis; set-up: species or system Homo sapiens; details: read-out: Ki(app)
[17] = as §1, with “Dual competitive-inhibition” for “Competitive-inhibition”, “origin) assessed as inhibition constant for two competitive binding sites in enzyme active site” for “origin)”; set-up: species or system Homo sapiens
How it was run: (§5)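 Recombinant rabbit muscle aldolase was expressed in E. coli BL21-SI. Cleavage of FBP was coupled to TIM/GDH, and NADH oxidation was followed at 340 nm at 25 °C. Buffer was 50 mM Tris-acetate pH 7.5 with 1 mM EDTA and 0.3 mM NADH. Initial rates were fitted to a two-site reversible linear competitive model. At least three independent assays.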

[18] = Dual competitive-inhibition of fructose-bisphosphate aldolase (unknown origin) using FBP as substrate and […] in presence of constant enzyme concentration by UV-Vis spectrophotometry dependent TIM/GDH coupled assay based double-reciprocal plot analysis; set-up: species or system Homo sapiens; how it was run: as §5
HeLa [19] = test: Growth inhibition of human HeLa cells at 1 to 50 uM after 24 to 72 hrs by trypan blue exclusion assay; format: functional, cell-based
How it was run: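 HeLa cells were seeded at 3 x 10^5 cells/plate and grown in DMEM at 37 °C/5% CO2 with filter-sterilized inhibitor for 24, 48 or 72 h. Cells were trypsinized (0.25%), pelleted and resuspended. Total cells were counted by Trypan blue exclusion on a hemocytometer. At least three independent experiments; Student's two-tailed t-test.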

`O=C(COP(=O)(O)O)[C@@H](O)[C@@H](O)[C@H](O)COP(=O)(O)O` showed a Ki [1] of 120000 nM.

`O=P(O)(O)Oc1ccc2cc(OP(=O)(O)O)ccc2c1` showed a Ki [2] of 280 nM and a Ki [3] of 280 nM.

With `O=P([O-])([O-])Oc1ccc2cc(C(P(=O)([O-])[O-])P(=O)([O-])[O-])ccc2c1.[Li+].[Li+].[Li+].[Li+].[Li+].[Li+]` the Ki [4] was 38 nM, the Ki [5] was 280 nM and the EC50 (HeLa [6]) was 75 nM. For the same compound, the IC50 [7] was 670 nM, the EC50 (HeLa [8]) was 50000 nM and the Ki [9] was 56 nM. For the same compound, the inhibition of growth at 10 µM (HeLa [10]) was 30%, the “growth inhibition (GI)” value (HEK293) was “Non-Toxic” and the IC50 [11] was 60 nM. The inhibition of growth at 50 µM (HeLa [12]) was 50%, the IC50 [13] was 68 nM and the IC50 [14] was 170 nM. The IC50 [15] was 130 nM and the Ki [16] was 7.6 nM.

For `O=P(O)(O)C(c1ccc2cc(O)ccc2c1)P(=O)(O)O`, the Ki [17] was 9000 nM and the Ki [18] was 13000 nM.

With `O=P(O)(O)Oc1ccc(C(P(=O)(O)O)P(=O)(O)O)cc1` the Ki [2] was 42000 nM and the “growth inhibition (GI)” value (HeLa [19]) was “inactive”.
